Format in all cases: functional
Assay [1] has as its system Macrophomina phaseolina. In words: Antifungal activity against Rhizoctonia bataticola assessed as growth inhibition at 31 ug/ml by poisoned food technique. The method, boiled down:
(§1)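 Poisoned-food assay on potato dextrose agar: test material is dissolved and diluted in acetone and mixed into the medium before pouring, with an acetone-only control. A 5 mm mycelial disk is cut from the growing edge of a 2-week-old colony and placed inoculum-down at the plate centre. Plates are incubated at 28 °C until control growth is nearly complete. Colony diameter is measured, and % inhibition = (C−T)/C×100. Four replicates give the mean.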

The test system of assay [2] is Rhizoctonia solani. The assay is described as follows: Antifungal activity against Rhizoctonia solani assessed as growth inhibition at 15.50 ug/ml by poisoned food technique. The method, boiled down: as §1
Assay [3] deals with Macrophomina phaseolina. In words: Antifungal activity against Rhizoctonia bataticola assessed as growth inhibition at 15.50 ug/ml by poisoned food technique. The method, boiled down:
as §1

Assay [4] deals with Athelia rolfsii. The assay is described as follows: Antifungal activity against Athelia rolfsii assessed as growth inhibition at 15.50 ug/ml by poisoned food technique. The following applies: Agroathelia rolfsii. The method, boiled down: as §1
Assay [5] concerns Fusarium udum. In words: Antifungal activity against Fusarium udum assessed as growth inhibition by poisoned food technique. The following applies: read-out: ED50 (the source's name). The method, boiled down: (§2)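 ED50 from poisoned-food growth inhibition on PDA at 250, 125 and 62.5 μg/mL in medium, with an acetone control. Plates were inoculated with a 5 mm mycelial disc, incubated at 28 °C, and colony diameter was measured in quadruplicate. Percent inhibition was corrected by Abbott's formula, using a correction factor from the 9 cm dish diameter, and ED50 (μg/mL) was derived by probit analysis.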

In assay [6] the test system is Rhizoctonia solani. The assay is described as follows: Antifungal activity against Rhizoctonia solani assessed as growth inhibition by poisoned food technique. The following applies: read-out: ED50 (the source's name). The method, boiled down:
as §2

In assay [7] the test system is Athelia rolfsii. The assay is described as follows: Antifungal activity against Athelia rolfsii assessed as growth inhibition by poisoned food technique. The following applies: Agroathelia rolfsii; read-out: ED50 (the source's name). The method, boiled down:
as §2

For assay [8], the system named is Rhizoctonia solani. In words: Antifungal activity against Rhizoctonia solani assessed as growth inhibition at 31 ug/ml by poisoned food technique. The method, boiled down:
as §1

Assay [9] has as its system Macrophomina phaseolina. The assay is described as follows: Antifungal activity against Rhizoctonia bataticola assessed as growth inhibition at 7.25 ug/ml by poisoned food technique. The method, boiled down: as §1
For assay [10], the system named is Athelia rolfsii. In words: Antifungal activity against Athelia rolfsii assessed as growth inhibition at 31 ug/ml by poisoned food technique. The following applies: Agroathelia rolfsii. The method, boiled down:
as §1

Assay [11] relates to Fusarium udum. The assay is described as follows: Antifungal activity against Fusarium udum assessed as growth inhibition at 31 ug/ml by poisoned food technique. The method, boiled down:
as §1

Assay [12] concerns Globisporangium debaryanum. In words: Antifungal activity against Pythium debaryanum assessed as growth inhibition at 7.25 ug/ml by poisoned food technique. The method, boiled down:
as §1

Assay [13] relates to Pythium aphanidermatum. The assay is described as follows: Antifungal activity against Pythium aphanidermatum assessed as growth inhibition at 15.50 ug/ml by poisoned food technique. The method, boiled down: as §1
For assay [14], the system named is Pythium aphanidermatum. In words: Antifungal activity against Pythium aphanidermatum assessed as growth inhibition at 7.25 ug/ml by poisoned food technique. The method, boiled down:
as §1

The test system of assay [15] is Globisporangium debaryanum. In words: Antifungal activity against Pythium debaryanum assessed as growth inhibition at 15.50 ug/ml by poisoned food technique. The method, boiled down: as §1
Assay [16] relates to Globisporangium debaryanum. In words: Antifungal activity against Pythium debaryanum assessed as growth inhibition at 31 ug/ml by poisoned food technique. The method, boiled down:
as §1

Assay [17] deals with Rhizoctonia solani. In words: Antifungal activity against Rhizoctonia solani assessed as growth inhibition at 7.25 ug/ml by poisoned food technique. The method, boiled down:
as §1

Assay [18] deals with Macrophomina phaseolina. In words: Antifungal activity against Rhizoctonia bataticola assessed as growth inhibition by poisoned food technique. The following applies: read-out: ED50 (the source's name). The method, boiled down:
as §2

Assay [19] deals with Pythium aphanidermatum. The assay is described as follows: Antifungal activity against Pythium aphanidermatum assessed as growth inhibition at 31 ug/ml by poisoned food technique. The method, boiled down:
as §1

For assay [20], the system named is Athelia rolfsii. In words: Antifungal activity against Athelia rolfsii assessed as growth inhibition at 7.25 ug/ml by poisoned food technique. The following applies: Agroathelia rolfsii. The method, boiled down:
as §1

Assay [21] has as its system Fusarium udum. In words: Antifungal activity against Fusarium udum assessed as growth inhibition at 15.50 ug/ml by poisoned food technique. The method, boiled down: as §1
Assay [22] relates to Fusarium udum. In words: Antifungal activity against Fusarium udum assessed as growth inhibition at 7.25 ug/ml by poisoned food technique. The method, boiled down: as §1
Assay [23] relates to Globisporangium debaryanum. The assay is described as follows: Antifungal activity against Pythium debaryanum assessed as growth inhibition by poisoned food technique. The following applies: read-out: ED50 (the source's name). The method, boiled down:
as §2

The subject of assay [24] is Pythium aphanidermatum. The assay is described as follows: Antifungal activity against Pythium aphanidermatum assessed as growth inhibition by poisoned food technique. The following applies: read-out: ED50 (the source's name). The method, boiled down:
as §2

The test system of assay [25] is Rhizoctonia solani. In words: Antifungal activity against Rhizoctonia solani assessed as growth inhibition at 62.5 ug/ml by poisoned food technique. The method, boiled down: (§3)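 Poisoned-food assay on PDA. Test material was diluted in acetone and mixed into molten medium at final 250, 125 or 62.5 μg/mL, with 1 mL acetone as control. Plates received a 5 mm mycelial disc from the front of a 2-week-old colony and were incubated at 28 °C until control growth was nearly complete. Colony diameter was measured, giving %I = (C−T)/C×100. Mean ± SD of four replicates.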

The subject of assay [26] is Globisporangium debaryanum. In words: Antifungal activity against Pythium debaryanum assessed as growth inhibition at 125 ug/ml by poisoned food technique. The method, boiled down: as §3
For assay [27], the system named is Athelia rolfsii. The assay is described as follows: Antifungal activity against Athelia rolfsii assessed as growth inhibition at 250 ug/ml by poisoned food technique. The following applies: Agroathelia rolfsii. The method, boiled down: as §3
For assay [28], the system named is Macrophomina phaseolina. The assay is described as follows: Antifungal activity against Rhizoctonia bataticola assessed as growth inhibition at 250 ug/ml by poisoned food technique. The method, boiled down:
as §3

In assay [29] the test system is Pythium aphanidermatum. In words: Antifungal activity against Pythium aphanidermatum assessed as growth inhibition at 125 ug/ml by poisoned food technique. The method, boiled down: as §3
Assay [30] concerns Fusarium udum. In words: Antifungal activity against Fusarium udum assessed as growth inhibition at 62.5 ug/ml by poisoned food technique. The method, boiled down: as §3
Assay [31] deals with Pythium aphanidermatum. In words: Antifungal activity against Pythium aphanidermatum assessed as growth inhibition at 250 ug/ml by poisoned food technique. The method, boiled down: as §3
The test system of assay [32] is Rhizoctonia solani. In words: Antifungal activity against Rhizoctonia solani assessed as growth inhibition at 125 ug/ml by poisoned food technique. The method, boiled down: as §3
Assay [33] concerns Macrophomina phaseolina. The assay is described as follows: Antifungal activity against Rhizoctonia bataticola assessed as growth inhibition at 125 ug/ml by poisoned food technique. The method, boiled down:
as §3

The subject of assay [34] is Pythium aphanidermatum. In words: Antifungal activity against Pythium aphanidermatum assessed as growth inhibition at 62.5 ug/ml by poisoned food technique. The method, boiled down: as §3
Assay [35] relates to Globisporangium debaryanum. The assay is described as follows: Antifungal activity against Pythium debaryanum assessed as growth inhibition at 250 ug/ml by poisoned food technique. The method, boiled down: as §3
The test system of assay [36] is Rhizoctonia solani. The assay is described as follows: Antifungal activity against Rhizoctonia solani assessed as growth inhibition at 250 ug/ml by poisoned food technique. The method, boiled down: as §3
For assay [37], the system named is Athelia rolfsii. In words: Antifungal activity against Athelia rolfsii assessed as growth inhibition at 125 ug/ml by poisoned food technique. The following applies: Agroathelia rolfsii. The method, boiled down: as §3
In assay [38] the test system is Fusarium udum. In words: Antifungal activity against Fusarium udum assessed as growth inhibition at 125 ug/ml by poisoned food technique. The method, boiled down: as §3
The subject of assay [39] is Fusarium udum. In words: Antifungal activity against Fusarium udum assessed as growth inhibition at 250 ug/ml by poisoned food technique. The method, boiled down: as §3
The subject of assay [40] is Athelia rolfsii. The assay is described as follows: Antifungal activity against Athelia rolfsii assessed as growth inhibition at 62.5 ug/ml by poisoned food technique. The following applies: Agroathelia rolfsii. The method, boiled down: as §3
The subject of assay [41] is Macrophomina phaseolina. In words: Antifungal activity against Rhizoctonia bataticola assessed as growth inhibition at 62.5 ug/ml by poisoned food technique. The method, boiled down:
as §3

The subject of assay [42] is Globisporangium debaryanum. The assay is described as follows: Antifungal activity against Pythium debaryanum assessed as growth inhibition at 62.5 ug/ml by poisoned food technique. The method, boiled down:
as §3

In brackets after ≈: the same amount, converted by molar mass.

By inhibition is commonly meant the relative decrease from the control value, in per cent.

For `CCCCC(O)(Cn1cncn1)c1ccc(Cl)cc1Cl` (stereo not drawn) [HEXACONAZOLE], the inhibition at 31 µg/mL in assay [1] came to 87%; in assay [8], 72.6%; in assay [10] it was 90.7%; in [11] it was 70%; in assay [16], 59.2%; in [19], 65.3%. Besides, the inhibition at 15.5 µg/mL in [2] is 38.2%; in assay [3], 73.2%; in [4], 45.3%; in assay [13] it was 32.7%; in [15], 26.3%; in assay [21], 23.7%. Besides, the EC50 in [5] is 22 µg/mL (≈ 70 µM); in assay [6], 18.3 µg/mL (≈ 58.2 µM); in [7], 13.4 µg/mL (≈ 42.7 µM); in [18] it was 4.4 µg/mL (≈ 14 µM); in [23], 25.9 µg/mL (≈ 82.5 µM); in assay [24], 22.1 µg/mL (≈ 70.2 µM). The inhibition at 7.25 µg/mL came out at 60.1% in [9]; 11.1% in [12]; 14.1% in [14]; 20.6% in assay [17]; 28.2% in [20]; 18.6% in assay [22].

For `Cc1cc(O)c(C=O)c2c1C(=O)Oc1c(CO)c(O)c3c(c1O2)C(O)OC3=O` (stereo not drawn) [SLAZINIC ACID], the inhibition at 62.5 µg/mL in assay [25] was found to be 22.1%; in [30] it was 31%; in assay [34], 11.1%; in [40], 5.93%; in [41], 9%; in assay [42] it was 11.9%. Besides, the inhibition at 125 µg/mL was found to be 28.1% in assay [26]; 25.5% in [29]; 30.2% in assay [32]; 26.8% in assay [33]; 21% in assay [37]; 50.1% in assay [38]. The inhibition at 250 µg/mL in assay [27] is 38.2%; in assay [28], 41.2%; in assay [31] it was 61%; in assay [35], 43.5%; in [36], 45.2%; in assay [39] it was 67%. The EC50 in assay [5] is 88.2 µg/mL (≈ 227 µM); in assay [6], 179 µg/mL (≈ 462 µM); in assay [7], 164 µg/mL (≈ 423 µM); in [18], 161 µg/mL (≈ 416 µM); in assay [23], 151 µg/mL (≈ 388 µM); in assay [24], 121 µg/mL (≈ 312 µM).

Source of the values: ChEMBL document CHEMBL3046428, “Isolation, characterization and antifungal activity of major constituents of the Himalayan lichen Parmelia reticulata Tayl” (2011).
